According to ChEMBL document CHEMBL2157986, “The multiobjective based design, synthesis and evaluation of the arylsulfonamide/amide derivatives of aryloxyethyl- and arylthioethyl- piperidines and pyrrolidines as a novel class of potent 5-HT₇ receptor antagonists” (Eur J Med Chem, 2012):
Values belong to the molecule of their own block, whether it stands above or below them.

What was measured:
[1] = biological target: 5-hydroxytryptamine receptor 7 (Homo sapiens, UniProt P34969); experiment: Displacement of [3H]-5-CT from human 5-HT7b receptor expressed in HEK293 cells after 1 hr; type: cell-based
[2] = biological target: T1, 5-hydroxytryptamine receptor 1A (Homo sapiens, UniProt P08908); experiment: Displacement of [3H]-8-OH-DPAT from human 5-HT1A receptor expressed in HEK293 cells after 1 hr; type: cell-based
T1 sequence (P08908 whole entry): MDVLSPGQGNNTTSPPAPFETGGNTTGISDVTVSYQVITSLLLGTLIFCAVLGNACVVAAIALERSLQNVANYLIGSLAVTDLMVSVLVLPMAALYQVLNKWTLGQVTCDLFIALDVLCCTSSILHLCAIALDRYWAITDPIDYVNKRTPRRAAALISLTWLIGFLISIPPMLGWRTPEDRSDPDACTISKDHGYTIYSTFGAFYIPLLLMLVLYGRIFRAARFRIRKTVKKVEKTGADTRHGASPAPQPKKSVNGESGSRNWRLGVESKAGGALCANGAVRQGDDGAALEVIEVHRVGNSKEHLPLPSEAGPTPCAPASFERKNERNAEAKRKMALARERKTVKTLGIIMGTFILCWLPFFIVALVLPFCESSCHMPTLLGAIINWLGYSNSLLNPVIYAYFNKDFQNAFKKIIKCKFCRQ
Outline: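 Membranes from stably transfected HEK293 cells (human 5-HT1A), homogenized in 50 mM Tris–HCl, 0.1 mM EDTA, 4 mM MgCl2, 10 µM pargyline, 0.1% ascorbate; incubated 1 h at room temperature, then rapid filtration and radioactivity counting. Nonspecific binding with 10 µM 5-HT.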

[3] = biological target: 5-hydroxytryptamine receptor 6 (Homo sapiens, UniProt P50406); experiment: Displacement of [3H]-LSD from human 5-HT6 receptor expressed in HEK293 cells after 1 hr; type: cell-based
D(2) dopamine receptor = D(2) dopamine receptor (Homo sapiens, UniProt P14416); experiment: Binding affinity to human dopamine D2L receptor expressed in HEK293 cells after 1 hr; type: cell-based
Homo sapiens = organism: Homo sapiens; experiment: Selectivity ratio of Ki for human 5-HT1A receptor to Ki for human 5-HT7b receptor

Sequence of D(2) dopamine receptor (P14416 whole entry): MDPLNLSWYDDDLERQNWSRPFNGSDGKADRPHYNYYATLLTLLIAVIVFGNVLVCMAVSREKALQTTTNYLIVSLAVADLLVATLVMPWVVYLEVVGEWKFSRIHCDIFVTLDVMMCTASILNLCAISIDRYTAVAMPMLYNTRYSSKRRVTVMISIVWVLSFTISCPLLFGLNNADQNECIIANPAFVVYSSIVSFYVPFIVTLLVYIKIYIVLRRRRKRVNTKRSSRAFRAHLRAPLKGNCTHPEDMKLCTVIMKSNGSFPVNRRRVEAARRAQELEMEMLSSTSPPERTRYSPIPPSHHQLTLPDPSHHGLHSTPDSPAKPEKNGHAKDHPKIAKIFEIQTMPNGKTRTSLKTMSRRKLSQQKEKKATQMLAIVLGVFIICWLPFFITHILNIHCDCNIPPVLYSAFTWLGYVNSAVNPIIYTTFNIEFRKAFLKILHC
Sequence of 5-hydroxytryptamine receptor 6 (P50406 whole entry): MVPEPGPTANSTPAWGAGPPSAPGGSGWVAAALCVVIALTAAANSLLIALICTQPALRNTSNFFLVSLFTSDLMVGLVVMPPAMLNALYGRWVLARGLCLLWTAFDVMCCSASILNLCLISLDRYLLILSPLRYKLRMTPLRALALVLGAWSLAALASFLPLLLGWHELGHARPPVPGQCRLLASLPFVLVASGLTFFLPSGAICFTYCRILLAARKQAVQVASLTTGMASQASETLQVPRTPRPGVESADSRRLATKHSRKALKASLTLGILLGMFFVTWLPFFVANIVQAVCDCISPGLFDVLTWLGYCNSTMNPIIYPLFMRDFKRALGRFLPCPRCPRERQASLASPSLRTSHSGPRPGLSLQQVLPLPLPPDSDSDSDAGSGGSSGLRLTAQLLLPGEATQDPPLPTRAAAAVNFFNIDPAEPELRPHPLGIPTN
Sequence of 5-hydroxytryptamine receptor 7 (P34969 whole entry): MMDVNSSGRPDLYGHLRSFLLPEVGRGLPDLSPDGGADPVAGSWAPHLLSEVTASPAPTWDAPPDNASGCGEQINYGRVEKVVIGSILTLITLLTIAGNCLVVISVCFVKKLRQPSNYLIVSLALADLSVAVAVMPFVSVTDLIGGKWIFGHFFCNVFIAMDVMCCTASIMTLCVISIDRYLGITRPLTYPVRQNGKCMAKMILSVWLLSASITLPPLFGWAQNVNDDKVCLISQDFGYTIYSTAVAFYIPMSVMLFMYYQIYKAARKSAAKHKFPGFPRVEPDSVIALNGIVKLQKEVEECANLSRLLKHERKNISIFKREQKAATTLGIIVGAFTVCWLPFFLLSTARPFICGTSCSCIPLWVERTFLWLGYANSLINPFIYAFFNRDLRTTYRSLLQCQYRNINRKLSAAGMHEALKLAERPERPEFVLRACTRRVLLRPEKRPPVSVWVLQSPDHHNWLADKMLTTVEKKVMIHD

Compound: CC(C)c1ccccc1OCCN1CCC(NC(=O)c2ccc3ccccc3n2)C1 (stereo not given)
Ki [1]: 178 nM | Ki [2]: 30 nM | Ki [3]: 1760 nM | Ki (D(2) dopamine receptor): 79 nM | Ratio Ki (Homo sapiens): < 1

Compound: O=S(=O)(NC1CCN(CCOc2ccccc2)CC1)c1cccs1
Ki [1]: 155 nM | Ki [2]: 237 nM | Ki [3]: 862 nM | Ki (D(2) dopamine receptor): 84 nM | Ratio Ki (Homo sapiens): 2

Molecules with a lower Ki [1], results first:

Ki [1]: 60 nM | Ki [2]: 141 nM | Ki [3]: 313 nM | Ki (D(2) dopamine receptor): 50 nM | Ratio Ki (Homo sapiens): 2
Compound: CC(C)c1ccccc1OCCN1CCC(CNS(=O)(=O)c2ccc(F)cc2)CC1

Ki [1]: 7 nM | Ki [2]: 92 nM | Ki [3]: 327 nM | Ki (D(2) dopamine receptor): 24 nM | Ratio Ki (Homo sapiens): 13
Compound: O=S(=O)(NC1CCN(CCOc2ccccc2-c2ccccc2)C1)c1ccc(F)c(F)c1 (stereo not given)

Ki [1]: 11 nM | Ki [2]: 10 nM | Ki [3]: 357 nM | Ki (D(2) dopamine receptor): 41 nM | Ratio Ki (Homo sapiens): 1
Compound: CSc1ccccc1OCCN1CCC(NS(=O)(=O)c2ccc(F)cc2)C1 (stereo not given)

Ki [1]: 16 nM | Ki [2]: 22 nM | Ki [3]: 96 nM | Ki (D(2) dopamine receptor): 72 nM | Ratio Ki (Homo sapiens): 1
Compound: O=S(=O)(NC1CCN(CCOc2cccc3c2CCCC3)C1)c1ccc(F)cc1 (stereo not given)
